Source: PubChem BioAssay
Hits are enriched below; roughly 9.2% of the tested compounds scored in any of these assays.
Autophagy HCS = alters autophagy in cells. calls only at 10 µM (by protocol). 0.98% of 190,000 active. MEF GFP-LC3 puncta imaging; test concentration mostly 10 µM;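 active means percentage of spot-positive cells more than 3 SD above its plate mean, without a fluorescence outlier flag or 80% toxicity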;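 further: spot-positive cell cutoff set from DMSO-treated cells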
bCat KO growth = beta-catenin-lacking colon tumor cell growth suppression; HCT116 beta-catenin knockout viability, CellTiter-Glo, 60 h; stronger effect = lower value; viability, % at 10 µM; 1.5% of 140,000 active; AID 818;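 active means viability at or under a set limit, the compound median less 4 SD, cut at about 6% in these data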;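 further: 0% = Hyamine 1622 control at 20 µM and 100% = untreated cell control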
HCT116 PTEN-null = growth suppressors of cells with PTEN tumor suppressor deletion | HCT116 PTEN-null viability, CellTiter-Glo, 60 h; stronger effect = lower value | viability, % at 10 µM | 1.2% of 140,000 active | AID 827;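 active means viability at or below a set limit, 4 SD under the median of all tested compounds, cut at about 3.7% in these data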;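 further: PTEN knockout HCT116 line with beta catenin targeted HCT116 as companion control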
Dynein transport = blocks dynein driven cargo transport along microtubules | z-score, hits read low | AID 1381 | 3617.4 mouse cells, GR-EGFP nuclear translocation imaging; test concentration mostly 20 µM; stimulated with dexamethasone, 1 µM; stronger effect = lower value | 0.47% of 220,000 active;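 active means plate z-score of nuclear minus cytoplasmic receptor signal below a set negative limit, without overly bright fluorescence or cell loss, cut at about -3.5 in these data, passing the limit was not always enough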;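 further: z-score of nuclear minus cytoplasmic ring GR-EGFP intensity difference per well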
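Buffer or medium: tet-free, stripped-serum medium; Also added: dexamethasone, 1.0 µM final; Technique: high-content fluorescence imaging after fixation; Times: 48 h induction, 1 h compound, 30 min dex at 37 °C; Read-out: per-cell GR-EGFP intensity, nucleus versus surrounding cytoplasmic ring, well-averaged.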
Lmaj promast = inhibitors of Leishmania major promastigote growth. Leishmania major promastigotes, resazurin fluorescence viability. inhibition, % at 10 µM. 9% of 200,000 active; in the data active means inhibition above about 50%;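 further: promastigotes grown with compound for 44 hours at 28 °C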
* hit, by the source's call; i = inactive; nt = no result shown; + = active, no number.

SMILES	Autophagy HCS	bCat KO growth	HCT116 PTEN-null	Dynein transport	Lmaj promast
Oc1ccc(/C=N/Nc2cc(N3CCCC3)nc(N3CCCC3)n2)cc1O	i	48	48	0.29	99*
Cn1c(SCC(=O)NCCN2C(=O)CSC2=O)nnc1-c1ccccc1	i	96	104	0.26	56*
c1ccc(-c2nc(NCC3CCCO3)c3oc4ccccc4c3n2)cc1 (centres undefined)	i	95	86	-0.67	55*
CCOC(=O)C(=NCC1CCCO1)NNc1cc(Cl)ccc1Cl (centres undefined)	nt	nt	nt	-0.38	nt
CC(C)(C)n1nnnc1C(c1cccs1)N1CCN(c2ccccc2)CC1 (centres undefined)	i	80	76	2.7	6
CC(COc1ccccc1)N1CCC(CO)(CCc2ccccc2)CC1 (centres undefined)	i	nt	nt	0.58	97*
CCn1ccnc1CN(C)C(=O)CCc1nnc(CCC2CCCCC2)o1	i	nt	nt	-0.5	-2
CCCCCC1(C)NC(=S)N(c2ccccc2)N1 (centres undefined)	i	nt	nt	0.32	53*
COc1ccccc1NC(=O)COC(=O)c1ccccc1C(=O)N1CCN(c2ccccc2)CC1	i	nt	nt	1.1	6
C(=C\c1ccccc1)/CN1CCN(c2ncnc3c2oc2ccccc23)CC1	i	11	20	0.59	57*
CCOC(=O)C1(CCc2ccccc2)CCN(C2Cc3ccccc3C2)CC1	i	nt	nt	1.8	81*
CC(C)C1C(C#N)=C(N)Oc2n[nH]c(-c3ccc4ccccc4c3)c21 (centres undefined)	+	25	25	-0.19	8
N=c1n(CCOc2ccccc2)c2ccccc2n1CCN1CCOCC1	+	80	83	2.6	4
CCCCOc1ccc(-c2cc(C(=O)NNC(=S)NCC)c3ccccc3n2)cc1	i	1.6*	1.8*	0.18	9
Cc1ccc2cccc(S(=O)(=O)N3CCCc4ccccc43)c2n1	i	nt	nt	0.0069	22
COC(=O)c1cc(Cl)cc(Cl)c1OS(=O)(=O)N(C)C	i	nt	nt	0.22	-8
CC(C)c1ccc(NNC(=O)C2CCC2)cc1	nt	nt	nt	0.3	nt
COc1ccc(/C=C/CN2CCC(CO)(Cc3ccccc3Cl)CC2)cc1	i	nt	nt	-0.65	96*
CC(=O)NCCn1c(SCC(=O)NCCC2=CCCCC2)nc2ccccc2c1=O	i	97	99	2	4
N#C/C(=C\c1c(N2CCCCC2)nc2ccccn2c1=O)C(=O)NC1CCS(=O)(=O)C1 (centres undefined)	i	90	93	-0.28	56*
Cc1ccc(-c2nnc(Nc3ccccc3)c3ccccc23)cc1S(=O)(=O)NCC1CCCO1 (centres undefined)	i	77	68	-0.16	80*
O=C(Cn1cc(CCO)nn1)N1CCNCC1	i	nt	nt	0.16	-5
COc1cccc(C(=O)N(Cc2cc3cc(C)ccc3[nH]c2=O)CC2CCCO2)c1 (centres undefined)	i	102	94	-0.09	75*
COc1ccccc1NC(=O)c1ccc2snnc2c1	i	nt	nt	-0.81	99*
COc1ccc(-c2nn(-c3ccccc3)cc2/C=N/NC(N)=S)cc1OC	i	18	12	0.52	80*
SMILES	Autophagy HCS	bCat KO growth	HCT116 PTEN-null	Dynein transport	Lmaj promast
CCOC(=O)C1=C(C)NC2=C(C(=O)CCC2)C1c1cccs1 (centres undefined)	i	95	97	-0.57	16
COC(=O)C(Cc1ccccc1)NC(=O)C(CC(C)C)NC(=O)OC(C)(C)C (centres undefined)	i	99	92	-0.095	6
Cc1cc(Cl)ccc1N(CC(=O)NCc1ccc2c(c1)OCO2)S(C)(=O)=O	i	nt	nt	-0.78	1
Cc1ccc(S(=O)(=O)c2c(N)n(/N=C/c3ccco3)c3nc4ccccc4nc23)cc1C	i	89	87	0.047	79*
CCOc1cc(NC(=O)c2ccco2)c(OCC)cc1NC(=O)Cc1cccc(OC)c1	i	95	108	0.28	63*
CCOC(=O)c1ccccc1NS(=O)(=O)c1ccc(OCC)cc1	+	15	19	-0.55	0
CCOC(=O)N1CCC(NCc2c(C(=O)N(C)Cc3ccccc3)nc3ccccn23)CC1	i	nt	nt	-0.62	0
CSc1ccc(CN2CCCC(CO)(Cc3ccccc3)C2)cc1 (centres undefined)	i	nt	nt	-0.51	64*
CS(=O)(=O)Nc1ccc(C(=O)Nc2ccc3c(c2)OCO3)cc1	i	nt	nt	0.85	-3
